In one data set the target is Adenosine receptor A2a (Rattus norvegicus, UniProt P30543). Description: Radioligand binding assay for [3H]NECA affinity towards adenosine A2A receptor of rat striatum. The data set is classed as tissue-based. The method in brief: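 Rat striatal membranes incubated with [3H]NECA. 50 nM N6-cyclopentyladenosine present to block A1 sites. Nonspecific binding defined with 5 mM theophylline. Five to six test concentrations, each in triplicate, in at least two separate experiments. Ki derived from inhibition of binding.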

The target in another data set is T1, Adenosine receptor A1 (Rattus norvegicus, UniProt P25099).
T1 sequence (P25099 whole entry): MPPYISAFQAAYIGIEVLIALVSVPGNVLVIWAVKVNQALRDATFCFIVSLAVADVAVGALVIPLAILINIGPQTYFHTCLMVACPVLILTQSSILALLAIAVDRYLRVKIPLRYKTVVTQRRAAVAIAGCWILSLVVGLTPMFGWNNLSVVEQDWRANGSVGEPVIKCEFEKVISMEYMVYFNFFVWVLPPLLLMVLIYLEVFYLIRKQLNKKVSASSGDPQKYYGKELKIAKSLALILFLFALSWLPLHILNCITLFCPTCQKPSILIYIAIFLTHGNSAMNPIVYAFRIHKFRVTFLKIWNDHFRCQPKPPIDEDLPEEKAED
Description: Radioligand binding assay for [3H]-PIA affinity towards Adenosine A1 receptor of rat cerebral cortical membrane. The method in brief:
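Rat cerebral cortical membranes incubated with [3H]-(R)-PIA. Nonspecific binding defined with 10 μM 2-chloroadenosine. Five to six test concentrations, each in triplicate, in at least three separate experiments. Ki calculated from inhibition of binding.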

Data set [1] addresses Adenosine receptors; A1 & A2 (Rattus norvegicus) (UniProt P29276+P25099+P30543). The data set can be described thus: Selectivity ratio between A1 and A2-receptors estimated as A2/A1. Type of data set: protein assay.
A short description of data set [2]: Solubility in 50 mM TRIS-HCl buffer containing 1% DMSO, pH 7.4. Type of data set: physicochemical. As to conditions: read-out: S. The method in brief:
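Bruns–Fergus biochemical method. 10 mM DMSO stock diluted 1:100 into 50 mM Tris-HCl pH 7.4, shaken overnight at room temperature, centrifuged and filtered through cotton. Serial dilutions of the saturated supernatant tested in an A1 [3H]CHA binding assay (KD 1 nM).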

Data set [3] is described as follows: Solubility in 50 mM TRIS-HCl buffer containing 2.5% DMSO, pH 7.4. Type of data set: physicochemical. As to conditions: read-out: S. The gist of the method: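 A 10 mM DMSO stock was diluted 1:40 into 50 mM TRIS-HCl, pH 7.4 (2.5% DMSO), then shaken overnight at room temperature to equilibrium. After centrifugation, the supernatant was filtered and serially diluted. Dilutions were tested in an A1 binding assay with [3H]CHA (KD 1 nM).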

The nature of data set [4]: Partition coefficient (logP). Type of data set: physicochemical. The note with it: octanol/water.
In data set [5] the target is T2, Adenosine receptor A3 (Rattus norvegicus) (UniProt P28647).
T2 sequence (whole entry): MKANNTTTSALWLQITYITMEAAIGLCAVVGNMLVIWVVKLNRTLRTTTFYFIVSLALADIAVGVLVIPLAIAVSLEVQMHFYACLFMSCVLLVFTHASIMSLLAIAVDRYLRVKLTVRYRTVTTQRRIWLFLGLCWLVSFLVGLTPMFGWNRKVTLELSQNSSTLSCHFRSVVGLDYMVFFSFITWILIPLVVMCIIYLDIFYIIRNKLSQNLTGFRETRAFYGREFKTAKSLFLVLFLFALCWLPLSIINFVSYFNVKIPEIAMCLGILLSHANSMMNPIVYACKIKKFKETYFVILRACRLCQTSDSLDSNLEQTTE
The data set can be described thus: Percent inhibition of binding to rat Adenosine A3 receptor at 10 uM.

Data set [6] addresses T3, Adenosine receptor A2b (Rattus norvegicus) (UniProt P29276).
T3 sequence (whole entry): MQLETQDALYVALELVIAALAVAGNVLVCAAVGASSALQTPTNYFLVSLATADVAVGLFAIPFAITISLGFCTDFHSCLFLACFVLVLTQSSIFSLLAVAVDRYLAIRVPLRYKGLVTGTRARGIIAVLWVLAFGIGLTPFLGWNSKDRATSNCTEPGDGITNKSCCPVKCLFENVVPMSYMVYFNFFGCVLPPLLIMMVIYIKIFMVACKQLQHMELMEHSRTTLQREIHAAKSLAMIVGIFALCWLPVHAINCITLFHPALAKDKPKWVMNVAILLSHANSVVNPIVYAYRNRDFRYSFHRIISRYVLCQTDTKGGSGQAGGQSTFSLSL
The data set can be described thus: Antagonistic binding affinity for rat Adenosine A2B receptor.

The target of data set [7] is Adenosine receptor A2a (Rattus norvegicus) (UniProt P30543). Description: Antagonism of NECA-stimulated adenylate cyclase at Adenosine A2A receptor in rat PC12 cell membranes.

≈ marks a conversion by molar mass, not a printed value.

Adenosine receptor A2a, sequence (P30543 whole entry): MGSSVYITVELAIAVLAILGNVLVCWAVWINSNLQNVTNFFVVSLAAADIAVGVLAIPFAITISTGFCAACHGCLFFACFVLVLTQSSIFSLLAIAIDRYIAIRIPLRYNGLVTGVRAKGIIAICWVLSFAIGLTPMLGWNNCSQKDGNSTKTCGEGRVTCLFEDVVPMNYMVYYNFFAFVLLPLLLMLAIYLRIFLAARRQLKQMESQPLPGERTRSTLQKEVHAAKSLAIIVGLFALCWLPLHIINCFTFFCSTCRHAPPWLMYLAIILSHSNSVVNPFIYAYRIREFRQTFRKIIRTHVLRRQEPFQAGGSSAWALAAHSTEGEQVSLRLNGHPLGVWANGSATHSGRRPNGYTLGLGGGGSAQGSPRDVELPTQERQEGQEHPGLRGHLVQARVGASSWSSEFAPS
Adenosine receptors; A1 & A2 (Rattus norvegicus), sequence (P30543 whole entry, looked up, one chain of several): as the sequence (P30543 whole entry) above
Adenosine receptor A2a (Rattus norvegicus), sequence (P30543 whole entry): as above

For `Cc1c(C)n([C@H](C)c2ccccc2)c2ncnc(N[C@H](C)c3ccccc3)c12`, at Adenosine receptor A2a, the Ki – broadly, a measure of affinity in units of concentration, obtained from inhibition or displacement – was more than 30 µM.

As to `Cc1c(C)n([C@@H](C)c2ccccc2)c2nc(-c3ccccc3Cl)nc(N)c12`, the Ki at Adenosine receptor A1 is 0.273 µM; at Adenosine receptor A2a, more than 30 µM. Also, the Selectivity ratio in data set [1] was more than 110.

Consider `Cc1c(C)n([C@@H](C)c2ccccc2)c2nc(-c3ccccc3)nc(N)c12`, for which the solubility in data set [2] was determined as 0.26 µM (≈ 0.089 µg/mL). For the same compound, the values for the Ki on Adenosine receptor A1 and at Adenosine receptor A2a were 0.0047 µM and 3.71 µM, respectively. Further, the Selectivity ratio in data set [1] is 789.

Turning to `O=C1Nc2ncnc(O)c2C12CCCC2`, the Selectivity in data set [1] was 2.7.

For the compound `Cc1c(C)n([C@@H](C)c2ccccc2)c2nc(-c3ccccc3)[nH]c(=O)c12`, the Ki at Adenosine receptor A1 and at Adenosine receptor A2a was more than 30 µM each time.

With `Cc1ccc([C@H](C)n2c3ccccc3c3c(N)nc(-c4ccccc4)nc32)cc1`, the Ki on Adenosine receptor A1 is 0.297 µM; on Adenosine receptor A2a it was more than 30 µM. Further, the Selectivity ratio in data set [1] was more than 101.

As for `C[C@H](c1ccccc1)N1C(=O)C2(CCCC2)c2c(O)nc(-c3ccccc3)nc21`, the inhibition constant Ki on Adenosine receptor A1 and at Adenosine receptor A2a was more than 30 µM in each case.

In the case of `Cc1ccc([C@@H](C)n2c3ccccc3c3c(N)nc(-c4ccccc4)nc32)cc1`, the values for the Ki at Adenosine receptor A1 and at Adenosine receptor A2a were 0.014 µM and 21.4 µM, respectively. Besides, in data set [1], the Selectivity ratio was 1530.

With `C[C@@H](c1ccccc1)n1c2ccccc2c2c(O)nc(-c3ccccc3)nc21`, the Ki at Adenosine receptor A1 and at Adenosine receptor A2a was more than 30 µM in each case.

For the compound `Cc1nc2nc(-c3ccccc3)[nH]c(N[C@H](C)c3ccccc3)c-2c1C`, the solubility in [2] came out at 1.5 µM (≈ 0.514 µg/mL); in [3], 5.9 µM (≈ 2.02 µg/mL). Further, the lipophilicity (logP) (in general, the decadic logarithm of the partition coefficient of the neutral form, usually between octanol and water) in data set [4] amounted to 3.5. The Ki was 0.0067 µM at Adenosine receptor A1 and more than 30 µM on Adenosine receptor A2a. Besides, in data set [1], the Selectivity is more than 4480.

On to `O=C1N(c2ccccc2)c2nc[nH]c(=O)c2C12CCCC2`, for which the Ki on Adenosine receptor A1 stood at 1.3 µM; at Adenosine receptor A2a, 17.2 µM.

Consider `Cc1c(C)n([C@@H](C)c2ccccc2)c2nc(-c3cccc(Cl)c3)nc(N)c12`, for which the Ki at Adenosine receptor A1 is 0.485 µM; at Adenosine receptor A2a it was more than 30 µM. The Selectivity ratio in data set [1] was more than 62.

For the compound `C[C@@H](Cc1ccccc1)n1c2ccccc2c2c(N)nc(-c3ccccc3)nc21`, the Ki on Adenosine receptor A1 was 0.32 µM; on Adenosine receptor A2a, more than 30 µM. Moreover, in data set [1], the Selectivity ratio is more than 94.

For `O=C1N(c2ccccc2)c2ncnc(O)c2C12CCCC2`, in data set [1], the Selectivity is 13.

Take `O=C1Nc2nc[nH]c(=O)c2C12CCCC2`: the Ki on Adenosine receptor A1 turned out to be 127 µM; on Adenosine receptor A2a, 346 µM.

In the case of `Nc1nc(-c2ccccc2)nc2c1c1ccccc1n2-c1ccccc1`, the Ki at Adenosine receptor A1 came out at 0.022 µM; at Adenosine receptor A2a, 8.3 µM. In data set [1], the Selectivity is 377.

Regarding `Cc1c(C)n([C@@H](C)c2ccccc2)c2ncnc(N[C@@H](C)c3ccccc3)c12`, on Adenosine receptor A2a, the Ki was more than 30 µM.

Turning to `Cc1c(C)n([C@H](C)c2ccccc2)c2nc(-c3ccc(Cl)c(Cl)c3)nc(N)c12`, the Ki is 0.33 µM on Adenosine receptor A1 and more than 30 µM on Adenosine receptor A2a. For the same compound, in data set [1], the Selectivity ratio is more than 91.

The compound `Cc1c(C)n([C@@H](C)c2ccccc2)c2nc(-c3ccc(Cl)c(Cl)c3)nc(N)c12` showed a Ki at Adenosine receptor A1 of 1.8 µM. Besides, in data set [1], the Selectivity ratio is more than 17.

Regarding `Cc1c(C)n([C@H](C)c2ccccc2)c2nc(-c3ccccc3)nc(N)c12`, the Ki is 0.165 µM at Adenosine receptor A1 and 81 µM at Adenosine receptor A2a. For the same compound, the Selectivity ratio in data set [1] is 490.

Regarding `Cc1c(C)n([C@@H](C)c2ccccc2)c2nc(-c3ccc(Cl)cc3)nc(N)c12`, the Ki on Adenosine receptor A1 is 0.878 µM; at Adenosine receptor A2a it was more than 30 µM. For the same compound, the Selectivity ratio in data set [1] is more than 34.

For `Cc1c(C)n([C@@H](C)c2ccccc2)c2nc(-c3ccc(Cl)cc3)[nH]c(=O)c12`, the Ki at Adenosine receptor A1 and at Adenosine receptor A2a was more than 30 µM throughout.

Regarding `COc1cccc(-c2nc(N)c3c(C)c(C)n([C@H](C)c4ccccc4)c3n2)c1`, the Ki at Adenosine receptor A1 is 0.083 µM; at Adenosine receptor A2a, more than 10 µM. In addition, in data set [1], the Selectivity ratio was more than 120.

For `Cc1nc2nc(-c3ccccc3)[nH]c(N[C@@H](C)c3ccccc3)c-2c1C`, the Selectivity in data set [1] is more than 47.

With `Cc1c(C)n([C@H](C)c2ccccc2)c2nc(-c3ccc(Cl)cc3)nc(O)c12`, the Ki on Adenosine receptor A1 and on Adenosine receptor A2a was more than 30 µM each time.

Turning to `CC(c1ccccc1)n1c2ccccc2c2c(N)ncnc21` (configuration not stated), the Ki on Adenosine receptor A1 stood at 1.13 µM; at Adenosine receptor A2a, 27.7 µM. Moreover, the Selectivity ratio in data set [1] was 25.

`Oc1ncnc2c1c1ccccc1n2-c1ccccc1`: the inhibition (commonly the relative decrease from the control value, in per cent) in data set [5] is less than 20%. In addition, the Kb (as a rule, the affinity of an antagonist, worked out from how it opposes an agonist) in [6] was 3.4 µM; in [7], 2.5 µM.

For `Cc1c(C)n([C@H](C)c2ccccc2)c2nc(-c3cccc(Cl)c3)nc(N)c12`, the solubility in data set [2] stood at 2.8 µM (≈ 1.06 µg/mL). The inhibitory constant (Ki) was found to be 0.0076 µM at Adenosine receptor A1 and 16.3 µM on Adenosine receptor A2a. The Selectivity ratio in data set [1] was 2140.

As for `Cc1[nH]c2nc(-c3ccccc3)nc(N[C@@H](C)c3ccccc3)c2c1C`, the Ki at Adenosine receptor A1 was 0.64 µM; at Adenosine receptor A2a it was more than 30 µM.

Take `Cc1c(C)n([C@H](C)c2ccccc2)c2nc(-c3ccccc3Cl)nc(N)c12`: the Ki at Adenosine receptor A1 turned out to be 0.0096 µM; on Adenosine receptor A2a it was 5.2 µM. In data set [1], the Selectivity ratio is 537.

Turning to `COc1ccc(-c2nc(N)c3c(C)c(C)n([C@H](C)c4ccccc4)c3n2)cc1`, the Ki on Adenosine receptor A1 is 0.101 µM; on Adenosine receptor A2a, more than 10 µM. Moreover, the Selectivity ratio in [1] is more than 99.

Consider `Cc1c(C)n([C@H](C)c2ccccc2)c2nc(-c3ccc(Cl)cc3)nc(N)c12`, for which the solubility in data set [2] came to 2.2 µM (≈ 0.829 µg/mL); in [3] it was 7.2 µM (≈ 2.71 µg/mL). The Ki at Adenosine receptor A1 is 0.05 µM; on Adenosine receptor A2a it was more than 30 µM. Besides, the Selectivity ratio in [1] is more than 600.

Consider `C[C@H](c1ccccc1)n1c2ccccc2c2c(N)nc(-c3ccccc3)nc21`, for which the results for the solubility in data set [2] and in data set [3] were 0.48 µM (≈ 0.175 µg/mL) and 1.5 µM (≈ 0.547 µg/mL), respectively. Also, the Ki on Adenosine receptor A1 worked out at 0.0026 µM; at Adenosine receptor A2a it was 6.2 µM.

Consider `Cc1c(C)n([C@H](C)c2ccccc2)c2nc(-c3ccccc3)nc(O)c12`, for which the Ki on Adenosine receptor A1 is 2.98 µM; on Adenosine receptor A2a, more than 30 µM. Besides, the Selectivity in data set [1] was more than 10.

The compound `CC(c1ccccc1)N1C(=O)C2(CCCC2)c2c(O)ncnc21` (configuration not stated) gave a Ki on Adenosine receptor A2a of 88.4 µM. For the same compound, the Selectivity in [1] is 26.

With `C[C@@H](c1ccccc1)n1c2ccccc2c2c(N)nc(-c3ccccc3)nc21`, the Ki was 0.064 µM at Adenosine receptor A1 and more than 30 µM on Adenosine receptor A2a.

Turning to `C[C@H](c1ccccc1)n1c2ccccc2c2c(O)nc(-c3ccccc3)nc21`, the Ki at Adenosine receptor A1 and on Adenosine receptor A2a was more than 30 µM in each case.

These data come from ChEMBL document CHEMBL1129727, “Chiral pyrrolo[2,3-d]pyrimidine and pyrimido[4,5-b]indole derivatives: structure-activity relationships of potent, highly stereoselective A1-adenosine receptor antagonists” (J Med Chem, 1996).
